Measurements published in ChEMBL document CHEMBL1770071, “Multitargeted drugs discovery: balancing anti-amyloid and anticholinesterase capacity in a single chemical entity” (Bioorg Med Chem Lett, 2011).
pIC50: −log10 of the molar value.

Columns and labels:
Acetylcholinesterase = Acetylcholinesterase (Homo sapiens, UniProt P22303); experiment: Inhibition of human serum AChE
Cholinesterase = Cholinesterase (Homo sapiens, UniProt P06276); experiment: Inhibition of human serum BuChE
In short: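 BuChE purified from human serum; activity read by Ellman's method. IC50 is the inhibitor concentration that cuts enzyme activity by 50%, taken as the mean of two independent measurements each run in duplicate.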

[1] = Inhibition of amyloid beta (1-42) aggregation at 10 uM by thioflavin T based fluorometric assay
In short: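 Aβ1-42 self-induced aggregation, read by thioflavin T fluorescence, with Aβ1-42 to inhibitor ratio 5/1. Reported as % inhibition. Mean of two independent experiments, each in duplicate. Controls added compound to already-aggregated Aβ after ThT dilution to exclude ThT displacement.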

[2] = Neurotoxicity in human SH-SY5Y cells assessed as decrease in cell viability by MTT assay; format: toxicity, cell-based
In short: (§1)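 SH-SY5Y human neuronal-like cells treated with compound alone for 24 h, with viability read by colorimetric MTT assay. IC50 is the concentration giving 50% inhibition of neuronal viability. Range tested 1–50 µM.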

SH-SY5Y [3] = experiment: Neurotoxicity in human SH-SY5Y cells assessed as cell viability at 0.1 to 1 uM by MTT assay; format: toxicity, cell-based
SH-SY5Y [4] = experiment: Neuroprotective activity in human SH-SY5Y cells assessed as inhibition of amyloid beta(1-42)-induced neurotoxicity at 1 uM incubated for 3 hrs by MTT assay; format: functional; design: scale not given: the % may be the effect or the level left
In short: (§2)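 Human neuronal-like SH-SY5Y cells exposed for 3 h to Aβ1–42 pre-aggregated to oligomers, with compound present. Viability read by MTT colorimetric assay. Result expressed as % inhibition of oligomer-induced neurotoxicity, mean ± SD of at least two independent experiments.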

SH-SY5Y [5] = experiment: Neurotoxicity in human SH-SY5Y cells assessed as decrease in cell viability at 1 to 50 uM by MTT assay; format: toxicity, cell-based; in short: as §1
SH-SY5Y [6] = experiment: Neuroprotective activity in human SH-SY5Y cells assessed as inhibition of amyloid beta(1-42)-induced neurotoxicity at 10 uM incubated for 3 hrs by MTT assay; format: functional; design: scale not given: the % may be the effect or the level left; in short: as §2
SH-SY5Y [7] = experiment: Neurotoxicity in human SH-SY5Y cells assessed as cell viability at 0.1 to 10 uM by MTT assay; format: toxicity, cell-based

Sequence of Cholinesterase (P06276 whole entry): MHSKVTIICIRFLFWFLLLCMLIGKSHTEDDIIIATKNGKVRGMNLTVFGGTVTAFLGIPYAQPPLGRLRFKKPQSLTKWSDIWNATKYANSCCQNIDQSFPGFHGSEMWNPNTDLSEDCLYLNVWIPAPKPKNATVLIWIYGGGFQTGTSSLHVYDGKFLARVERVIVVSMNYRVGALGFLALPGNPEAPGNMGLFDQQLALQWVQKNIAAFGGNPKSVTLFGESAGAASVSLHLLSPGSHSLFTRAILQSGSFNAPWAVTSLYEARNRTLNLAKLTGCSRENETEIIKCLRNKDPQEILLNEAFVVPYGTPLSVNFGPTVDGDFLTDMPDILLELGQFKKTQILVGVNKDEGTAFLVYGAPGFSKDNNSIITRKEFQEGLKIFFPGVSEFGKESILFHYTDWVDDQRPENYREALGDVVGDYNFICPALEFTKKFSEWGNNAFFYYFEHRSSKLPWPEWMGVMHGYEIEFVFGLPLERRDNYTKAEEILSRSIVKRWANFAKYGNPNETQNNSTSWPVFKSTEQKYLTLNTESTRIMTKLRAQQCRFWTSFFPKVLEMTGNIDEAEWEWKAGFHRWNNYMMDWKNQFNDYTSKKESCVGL
Sequence of Acetylcholinesterase (P22303 whole entry): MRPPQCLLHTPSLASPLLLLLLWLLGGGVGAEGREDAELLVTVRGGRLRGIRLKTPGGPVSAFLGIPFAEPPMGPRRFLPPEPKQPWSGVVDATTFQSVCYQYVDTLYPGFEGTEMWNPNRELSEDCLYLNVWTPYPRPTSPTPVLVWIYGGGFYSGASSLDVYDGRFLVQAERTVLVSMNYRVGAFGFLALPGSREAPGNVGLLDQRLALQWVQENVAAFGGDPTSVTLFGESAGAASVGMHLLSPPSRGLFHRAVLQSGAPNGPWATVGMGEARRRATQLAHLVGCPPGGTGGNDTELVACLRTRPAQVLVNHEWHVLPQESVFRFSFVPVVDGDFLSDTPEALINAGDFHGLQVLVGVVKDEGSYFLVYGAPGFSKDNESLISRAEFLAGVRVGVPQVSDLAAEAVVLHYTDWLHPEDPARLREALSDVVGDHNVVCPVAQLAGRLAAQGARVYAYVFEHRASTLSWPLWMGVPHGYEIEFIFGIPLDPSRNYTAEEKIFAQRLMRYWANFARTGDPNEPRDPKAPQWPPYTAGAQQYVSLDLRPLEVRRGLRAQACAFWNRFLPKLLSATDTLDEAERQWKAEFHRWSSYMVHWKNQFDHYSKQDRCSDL

Work on O=C1C=C(NCCCNCc2cc3ccccc3o2)C(=O)C=C1NCCCNCc1cc2ccccc2o1 yielded a pIC50 (Acetylcholinesterase) of 4.66, a pIC50 (Cholinesterase) of 5.59 and an inhibition [1] of 27.2%. For the same compound, the pIC50 [2] was 4.83, the Activity (SH-SY5Y [3]) was “Non-toxic” and the Activity (SH-SY5Y [4]) was 25%.

In the case of O=C1C=C(NCCCCCCNCc2nc3ccccc3s2)C(=O)C=C1NCCCCCCNCc1nc2ccccc2s1, the pIC50 (Acetylcholinesterase) was 4.66, the pIC50 (Cholinesterase) was < 5.00 and the inhibition [1] was 18.5%.

With O=C1C=C(NCCCCCCNCc2cc3ccccc3o2)C(=O)C=C1NCCCCCCNCc1cc2ccccc2o1 the pIC50 (Acetylcholinesterase) was < 5.00, the pIC50 (Cholinesterase) was 4.07 and the inhibition [1] was 18.4%.

Compound O=C1C=C(NCCCCCCNCc2ccc(-c3nc4ccccc4s3)cc2)C(=O)C=C1NCCCCCCNCc1ccc(-c2nc3ccccc3s2)cc1 has a pIC50 (Acetylcholinesterase) of 6.52, a pIC50 (Cholinesterase) of 4.56 and an inhibition [1] of 25.7%.

For O=C1C=C(NCCCNCc2nc3ccccc3s2)C(=O)C=C1NCCCNCc1nc2ccccc2s1, the pIC50 (Acetylcholinesterase) was < 5.00, the pIC50 (Cholinesterase) was < 5.00 and the inhibition [1] was 16.2%. For the same compound, the Activity (SH-SY5Y [5]) was “Non-toxic”, the Activity (SH-SY5Y [3]) was “Non-toxic” and the Activity (SH-SY5Y [4]) was 25%.

In the case of COc1cc(/C=C/C(=O)CC(=O)/C=C/c2ccc(O)c(OC)c2)ccc1O, the inhibition [1] was 34.4%.

With O=C1C=C(NCCCNCc2ccc(-c3nc4ccccc4s3)cc2)C(=O)C=C1NCCCNCc1ccc(-c2nc3ccccc3s2)cc1 the pIC50 (Acetylcholinesterase) was 4.50, the pIC50 (Cholinesterase) was 4.45 and the inhibition [1] was 41.4%.

For CCN(CCCCCCNC1=CC(=O)C(NCCCCCCN(CC)Cc2ccccc2OC)=CC1=O)Cc1ccccc1OC [MEMOQUIN], the pIC50 [2] was 4.71, the Activity (SH-SY5Y [3]) was “Non-toxic” and the Activity (SH-SY5Y [4]) was 70%. The Activity (SH-SY5Y [6]) was 80%.

Work on COc1cc(CNCCCNC2=CC(=O)C(NCCCNCc3ccc(O)c(OC)c3)=CC2=O)ccc1O yielded a pIC50 (Acetylcholinesterase) of 6.70, a pIC50 (Cholinesterase) of 5.08 and an inhibition [1] of 22%. For the same compound, the Activity (SH-SY5Y [5]) was “Non-toxic”, the Activity (SH-SY5Y [7]) was “Non-toxic” and the Activity (SH-SY5Y [4]) was 25%.

COc1cc(CNCCCCCCNC2=CC(=O)C(NCCCCCCNCc3ccc(O)c(OC)c3)=CC2=O)ccc1O showed a pIC50 (Acetylcholinesterase) of 6.99, a pIC50 (Cholinesterase) of 5.80 and an inhibition [1] of 50.4%.
